Ecoli rRNA inh: reduced GFP signal of wild-type E. coli, primary screen, bacterial rRNA inhibitor project, GFP/RFP fluorescence, OD600, single point; E. coli WT GFP vs humanized-ribosome RFP mutants, 24 h; stronger effect = lower value; DMSO median 0, no signal -100; GFP signal change (wild-type ribosome), % (test concentration not listed); 350,000 compounds, 1.6% hits; AID 720706, 2013;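 active = significant combined selectivity score with lowered wild-type GFP, culture density cut under 30%, mutant RFP and density less affected; inactive = any of these conditions unmet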
Vif inh: HIV Vif self-association inhibitors, primary screen, imaging, HEK293T, single point; HEK293T cells, Vif self-association by quenched fluorescence, 24 h; inhibition, % at 7.49 µM; 340,000 compounds, 0.35% hits; in the data active = inhibition above about 50%, passing the limit was not always enough; inconclusive = no clear call, values can overlap the other calls; inactive = below about 31%
Env fusion inh: inhibitors of HIV-1 Env-driven cell-cell fusion, primary screen, HeLa-JRFL effector, CEM21 target cells, luciferase; inhibition, % at 12.3 µM; AID 651610, 2012; 360,000 compounds, 1.1% hits;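 active = mean replicate inhibition score of at least 50 and every replicate individually at or above 50; inconclusive = only one of the two criteria met; inactive = mean below 50 and not all replicates reaching 50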
FN deposition inh: inhibitors of fibronectin matrix deposition, primary screen, AH1F cells, Alexa488-fibronectin fluorescence, plate reader; AH1F fibroblasts, overnight; inhibition, % at 12.6 µM; 350,000 compounds, 0.086% hits;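 active = mean inhibition across replicates of 30% or more, regardless of how many single replicates reach that level; inconclusive = mean under 30% yet at least half of replicates reach 30%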
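material = AH1F fibroblast monolayer depositing Alexa488-labelled fibronectin into matrix | amount = 10000 AH1F cells/well | buffer or medium = DMEM plus 2% serum, read in PBS | incubation = 1 h cell adhesion before compound, then overnight fibronectin incubation | detection = fluorescence at 485 nm excitation, 525 nm emission | evaluation = percent inhibition as loss of matrix-bound fibronectin fluorescence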
S100A4 MyoIIA: inhibitors of S100A4-myosin IIA peptide binding, primary screen, biochemical, fluorescence polarization, TAMRA-MyoIIA peptide. Protein S100-A4 (Homo sapiens), P26447. inhibition, % at 10.7 µM. 360,000 compounds, 0.14% hits. AID 652163, 2013;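 active = mean inhibition of at least 70% across replicates, with every replicate also reaching that level; inconclusive = mean inhibition reaches 70% but some replicates fall short; inactive = mean inhibition below 70%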
Target sequence (P26447 whole entry, looked up): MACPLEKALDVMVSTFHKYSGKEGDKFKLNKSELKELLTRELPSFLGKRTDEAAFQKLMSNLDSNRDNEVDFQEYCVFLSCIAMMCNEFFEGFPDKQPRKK
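Compound dosing: one dose per compound; test system: human S100A4 monomer with TAMRA-labelled myosin IIA peptide; probe or stimulus: TAMRA-labelled myosin IIA heavy-chain peptide probe, 5 nM; medium: HEPES buffer with Ca2+, pH 7.2; schedule: 5 min incubation before reading; benchmarks: neutral control DMSO, positive control TFP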
miR122 inh: miR-122 Renilla sensor signal increase in Huh7, primary screen, miR-122 inhibitor project, cell-based, single point, plate reader; AID 602342, 2012; activation (reporter increase), % at 12.5 µM; 340,000 compounds, 0.3% hits; Huh7 miR-122 Renilla luciferase sensor, 48 h; neutral wells = 0, positive control = 100;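 active = mean replicate activation score at least 90 and every replicate individually at or above 90; inconclusive = only one of the two criteria met; inactive = neither criterion met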;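 also: higher luciferase means less miR-122 activity so hits act as miR-122 inhibitors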
AID977621: growth inhibition of wild-type GFP E. coli, dose response, H69 mutant RFP, cherry-pick; shares compounds with Ecoli rRNA inh; 1,900 tested, under 10 active; AID 977621, 2014; E. coli wild-type GFP strain growth, fluorescence, 24 h; activity change, negative = inhibition at 50 µM;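 active = Wild-type ribosome reporter drop at least double the humanized mutant ribosome reporter drop, growth loss under a set limit; inconclusive = no clear call, values can overlap the other calls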;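 also: wild-type GFP and H69 mutant RFP strains grown together 50/50 in each well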
AID977628: E. coli growth inhibition, wild-type GFP versus h24 humanized RFP strain, dose response, h24 mutant RFP vs wild-type GFP, cherry-pick; shares compounds with Ecoli rRNA inh; E. coli WT GFP strain growth, fluorescence, 24 h; activity change, negative = inhibition at 50 µM; 1,900 tested, under 10 active; AID 977628, 2014;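 active = compound lowering the normal-ribosome reporter at least twice as much as the humanized-ribosome reporter, growth loss under a set limit; inconclusive = no clear call, values can overlap the other calls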;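 also: wild-type GFP and h24 humanized RFP strains co-cultured 1 to 1 per well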
Large screens that a line does not name were inactive (follow-up assays come after a bar, where shown). An excerpt weighted towards active compounds, which were near 2.6% of everything screened.

O=C(NCCc1ccccc1)C1CCN(S(=O)(=O)N2CCCCC2)CC1	none
CC(=O)c1ccc(Sc2ccccc2N)c([N+](=O)[O-])c1	Ecoli rRNA inh -15.8 | AID977628 inactive
CC(C)CCN1C(=O)c2ccccc2C1c1nnnn1Cc1ccccc1 (stereo not given)	none (no result: Vif inh, miR122 inh)
COc1ccc(S(=O)(=O)Nc2ccc3c(c2)OC[C@@H](C)N(C(=O)NC(C)C)C[C@@H](C)[C@H](OC)CN(C)C3=O)cc1	none (no result: Vif inh, miR122 inh)
C[C@H](CO)N1C[C@H](C)[C@H](CN(C)S(=O)(=O)c2cccc(F)c2)Oc2cc(C#CCN(C)C)ccc2S1(=O)=O	none (no result: Vif inh)
CC(C)(C)C1CCC(OC(=O)C[N+]2(C)CCCCC2)CC1 (stereo not given)	Ecoli rRNA inh -17 (no result: miR122 inh) | AID977621 inactive | AID977628 inactive
Cn1c(CC2C(=O)Nc3ccc(Br)cc32)nc2ccccc2c1=O (stereo not given)	Ecoli rRNA inh -29 (no result: Env fusion inh, FN deposition inh, miR122 inh) | AID977621 inactive | AID977628 inactive
COc1ccc(S(=O)(=O)NCCOc2ccccc2)cc1-n1cnnn1	none
CSc1ccc(CN(C)CC(=O)NC(C)c2ccccc2)cc1 (stereo not given)	Ecoli rRNA inh -31.0 | AID977621 inactive
CCCn1nnnc1NCc1ccccc1OCc1cccs1	Ecoli rRNA inh -20 (no result: Env fusion inh, FN deposition inh) | AID977621 inactive
Cc1noc(C)c1NC(=O)N(C)C[C@@H]1Oc2ncc(C#CCN(C)C)cc2C(=O)N([C@@H](C)CO)C[C@H]1C	none (no result: Vif inh, FN deposition inh)
Cc1ccc(S(=O)(=O)NCC[C@@H]2CC[C@H](NC(=O)c3cnccn3)[C@@H](CO)O2)cc1	none (no result: Vif inh, FN deposition inh)
COc1ccccc1C(=O)Nc1ccc2c(c1)OC[C@H](C)N(C)C[C@H](C)[C@@H](OC)CN(C)C2=O	none (no result: Vif inh)
COc1cc2c(cc1OC)C1(C)N(CC2)C(C(C)=O)=NN1c1ccc(Cl)cc1 (stereo not given)	Ecoli rRNA inh -17 | AID977621 inactive
O=C(NCCC1=CCCCC1)c1ccc(Cl)c(S(=O)(=O)Nc2ccccc2)c1	Ecoli rRNA inh -20 (no result: Env fusion inh, FN deposition inh, miR122 inh) | AID977621 inactive
C[C@@H]1CCCCO[C@H](CN(C)CC2CCCCC2)[C@H](C)CN([C@@H](C)CO)C(=O)c2cc(NC(=O)c3ccncc3)ccc2O1	none (no result: Vif inh, FN deposition inh)
CO[C@@H]1CN(C)C(=O)c2cc(NC(=O)c3ccccc3)ccc2OC[C@H](C)N(C(=O)CN(C)C)C[C@@H]1C	none (no result: Vif inh, Env fusion inh)
Oc1[nH]c(=S)sc1C=C1N=c2ccccc2=N1	none (no result: Vif inh)
CCN(c1ccccc1)S(=O)(=O)c1ccc(OC)c(NC(=O)C2CC(=O)N(Cc3ccccc3)C2)c1 (stereo not given)	Ecoli rRNA inh -31 | AID977628 inconclusive
O=C1CCCCC1Nc1ccc(Br)cc1 (stereo not given)	Ecoli rRNA inh -18.6 (no result: FN deposition inh, miR122 inh) | AID977621 inactive | AID977628 inactive
CC(C)CC#Cc1ccc2c(c1)O[C@@H](CN(C)S(=O)(=O)c1ccc(F)cc1)[C@H](C)CN([C@H](C)CO)S2(=O)=O	none (no result: Vif inh)
COc1ccccc1NS(=O)(=O)c1cc(NC(=O)CNC(=O)c2ccccc2)ccc1C	Ecoli rRNA inh -20.0 | AID977621 inconclusive
C[C@H]1CCCCO[C@H](CN(C)C(=O)NC2CCCCC2)[C@@H](C)CN([C@@H](C)CO)C(=O)c2cc(NS(=O)(=O)c3cccs3)ccc2O1	none (no result: Vif inh, FN deposition inh)
O=C(N/N=C/c1cc([N+](=O)[O-])ccc1Cl)c1ccc2nc[nH]c2c1	none (no result: Ecoli rRNA inh, Env fusion inh, FN deposition inh, S100A4 MyoIIA)
CC(C)[C@H](NC(=O)c1ccc([N+](=O)[O-])cc1Cl)C(=O)N1CCN(C/C=C/c2ccccc2)CC1	Ecoli rRNA inh -21 | AID977628 inconclusive
N#C/C(=N\Nc1cccc(F)c1)C(=N)N1CCCCCC1	none (no result: FN deposition inh, miR122 inh)
O=C(Nc1ccccc1)N1CCCCN2[C@H](CO)[C@H](c3ccc(C#Cc4ccccc4)cc3)[C@H]2C1	none (no result: Vif inh, Env fusion inh)
COc1ccc(OC2C(=O)N(Cc3ccc4c(c3)OCO4)C2c2sccc2C)cc1 (stereo not given)	Ecoli rRNA inh -22 (no result: Vif inh, Env fusion inh, FN deposition inh) | AID977621 inactive
CCCNC(=O)N1CC2(CN(C)C2)c2c(n(C)c3cc(OC)ccc23)[C@@H]1CO	none (no result: Vif inh, Env fusion inh, FN deposition inh, S100A4 MyoIIA, miR122 inh)
CCc1ccn2cc(-c3ccc4c(c3)OCO4)nc2c1	Ecoli rRNA inh -26.2 | AID977621 inactive
CCOc1ccc(S(=O)(=O)N(C)c2ccc(OCC(=O)NCc3cccnc3)cc2)cc1	Ecoli rRNA inh -19.5 (no result: FN deposition inh, miR122 inh) | AID977621 inactive | AID977628 inactive
O=C1c2ccccc2NC(c2cccc(F)c2)N1Cc1ccco1 (stereo not given)	Ecoli rRNA inh -33 (no result: Env fusion inh, FN deposition inh) | AID977621 inactive | AID977628 inactive
COc1ccccc1NC(=O)CSc1ncc(CO)n1Cc1ccc(F)cc1	Ecoli rRNA inh -20.4 | AID977621 inactive | AID977628 inactive
Cc1ccc(-n2cc(CNCCN3CCOC3=O)c(-c3ccc(F)cc3)n2)cc1	Ecoli rRNA inh -18.3 (no result: miR122 inh) | AID977621 inactive | AID977628 inconclusive
COc1ccc(-c2csc(C)n2)cc1Br	Ecoli rRNA inh -29 (no result: FN deposition inh) | AID977621 inactive | AID977628 inactive
C[C@@H]1CC=CC[C@@H](c2cccc(Cl)c2)NC(=O)[C@H](C)N(C)C(=O)c2ccccc2O1 (mixture of isomers)	none (no result: Vif inh, Env fusion inh, S100A4 MyoIIA, miR122 inh)
C[C@@H]1CN([C@H](C)CO)C(=O)Cc2cc(NC(=O)Cc3ccccc3)ccc2O[C@H]1CN(C)Cc1ccc(Cl)c(Cl)c1	none (no result: Vif inh, FN deposition inh)
COc1ccc(NC(=O)Nc2ccc3c(c2)C(=O)N([C@H](C)CO)C[C@H](C)[C@H](CN(C)C(=O)NC(C)C)O3)cc1	none (no result: Vif inh)
COCC(=O)Nc1ccc2c(c1)C(=O)N(C)C[C@H](OC)[C@H](C)CN(CCC(F)(F)F)[C@H](C)CO2	none (no result: Vif inh)
C[C@@H]1CN([C@H](C)CO)S(=O)(=O)c2ccc(C3=CCCC3)cc2O[C@H]1CN(C)C	none (no result: Vif inh)
COc1ccc(CNC(=O)c2cc3c(s2)CN(Cc2ccccc2)C3)cc1	Ecoli rRNA inh -22.1 | AID977621 inactive
Cc1nc(SCC(=O)c2cc3ccccc3oc2=O)c(C#N)c(C)c1C(=O)Nc1ccccc1	none (no result: Ecoli rRNA inh, Vif inh, S100A4 MyoIIA, miR122 inh)
OC[C@@H]1CN(Cc2ccc(F)cc2)C[C@H](n2cnc3c(NCc4ccncc4)ncnc32)O1	none
Cc1ccc(NC(=O)c2ccc3ncsc3c2)cc1S(=O)(=O)N(C)C	Ecoli rRNA inh -23.3 (no result: Vif inh, miR122 inh) | AID977621 inactive
CO[C@@H]1CN(C)C(=O)c2ccc(NC(=O)C3CCCC3)cc2OC[C@H](C)N(CC2CC2)C[C@H]1C	none (no result: Vif inh, Env fusion inh, miR122 inh)
O=C(NCc1ccccc1)C1C(=O)Nc2ccccc2C(=O)N1c1ccc2c(c1)OCCO2 (stereo not given)	Ecoli rRNA inh -17 (no result: Vif inh, miR122 inh) | AID977621 inactive | AID977628 inactive

Screening data from PubChem.
